Data on eight compounds can be found in ChEMBL document CHEMBL4184228, “Reversed isoniazids: Design, synthesis and evaluation against Mycobacterium tuberculosis” (Bioorg Med Chem, 2018).

The test system of test [1] is Mycobacterium tuberculosis. In words: Antimycobacterial activity against Mycobacterium bovis BCG. The class given is functional. The note with it: variant bovis BCG.
In test [2] the test system is Mycobacterium tuberculosis. In words: Growth inhibition of Mycobacterium bovis BCG infected in PBMC assessed as decrease in [3H]-uridine incorporation at <= IC20 after 72 hrs by microbeta scintillation counting analysis. The class given is functional, variant bovis BCG. Put shortly: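 PBMCs at 1.5x10^4/well; non-adherent cells are washed off after 24 h. Adherent monocytes are cultured 6 days, then infected with BCG at MOI 3 for 4 h and washed three times. Drugs are added at concentrations at or below the THP-1 IC20 for 72 h.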

Values after ≈ are worked out from the molar mass of the structure shown.

In general, MIC refers to the smallest concentration in the dilution series that meets the test's criterion for growth inhibition. In test [1], `O=C(NNCCCN1c2ccccc2CCc2ccccc21)c1ccncc1` returned an MIC of 13.4 µM (≈ 5 µg/mL). In addition, in test [2], the “growth inhibition (GI)” value is given as greater than 90%.

With `NNC(=O)c1ccncc1` [ISONIAZID], the MIC in test [1] came out at 0.015 µM (≈ 0.00206 µg/mL). For the same compound, the “growth inhibition (GI)” value in test [2] was greater than 90%.

Take `O=C(NNCCCN1CCC(N2c3ccccc3Sc3ccc(Cl)cc32)CC1)c1ccncc1`: 1 µM (≈ 0.494 µg/mL) was the least that counted as inhibitory in test [1] (MIC). For the same compound, in test [2], the “growth inhibition (GI)” value is greater than 90%.

Compound `O=C(NNCCCN1c2ccccc2Sc2ccccc21)c1ccncc1` had an MIC in test [1] of 13.3 µM (≈ 5.01 µg/mL). Moreover, the “growth inhibition (GI)” value in test [2] was greater than 90%.

On to `O=C(NNCCCN1c2ccccc2Sc2ccc(Cl)cc21)c1ccncc1`, for which the lowest concentration to inhibit growth in test [1] (MIC) was 2.44 µM (≈ 1 µg/mL). In test [2], the “growth inhibition (GI)” value was greater than 90%.

In test [1], `O=C(NNCCCN1c2ccccc2Sc2ccc(Cl)cc21)c1ccccc1` showed an MIC of 12.2 µM (≈ 5 µg/mL). Further, the “growth inhibition (GI)” value in test [2] was 40%.

As for `CN(C)CCCN1c2ccccc2Sc2ccc(Cl)cc21` [CHLORPROMAZINE], in test [1], the MIC came out at 4 µM (≈ 1.28 µg/mL). In addition, the “growth inhibition (GI)” value in test [2] came to 40%.

On to `O=C(NNCCCN1c2ccccc2Sc2ccccc21)c1ccccc1`, for which, in test [1], 26.6 µM (≈ 9.99 µg/mL) was the least that counted as inhibitory (MIC). Besides, in test [2], the “growth inhibition (GI)” value is recorded as 40%.
